According to ChEMBL document CHEMBL4257459, “Synergistic antifungal effect of cyclized chalcone derivatives and fluconazole against Candida albicans” (2017):
In brackets after ≈: the same amount, converted by molar mass.

Columns and labels:
Candida albicans [1] = assay: Antifungal activity against fluconazole resistant Candida albicans A171 by CLSI protocol based broth microdilution method; assay type: functional
Procedure, shortened: (§1)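 Broth microdilution per CLSI M27-A3 against clinical C. albicans isolates. Strains sub-cultured at least twice on Tryptone Soya Agar, 37 °C, 48 h. Compounds dissolved in DMSO at 2000 μg mL–1 stock. Fluconazole positive control, plus culture, media and vehicle controls. Run in duplicate; MIC in μg mL–1.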

Candida albicans [2] = assay: Antifungal activity against fluconazole susceptible Candida albicans 002B1 by CLSI protocol based broth microdilution method; assay type: functional
Procedure, shortened: (§2)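 Clinical isolates and control strain subcultured at least twice on TSA, 37 °C, 48 h. MICs by CLSI M27-A3 broth microdilution; compounds dissolved in DMSO to 2000 μg mL–1 stock. Fluconazole positive control, culture, media and DMSO vehicle controls in each run. Duplicate experiments; MIC in μg mL–1.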

Candida albicans [3] = assay: Antifungal activity against fluconazole susceptible Candida albicans 004gr in presence of fluconazole by CLSI protocol based broth microdilution method; assay type: functional
Candida albicans [4] = assay: Antifungal activity against fluconazole susceptible Candida albicans 003gr by CLSI protocol based broth microdilution method; assay type: functional; procedure, shortened: as §2
Candida albicans [5] = assay: Antifungal activity against fluconazole resistant Candida albicans 167-1 by CLSI protocol based broth microdilution method; assay type: functional; procedure, shortened: as §1
Candida albicans [6] = assay: Antifungal activity against fluconazole susceptible Candida albicans 002B1 in presence of fluconazole by CLSI protocol based broth microdilution method; assay type: functional
Candida albicans [7] = assay: Antifungal activity against Candida albicans ATCC 90028 in presence of fluconazole by CLSI protocol based broth microdilution method; assay type: functional
Candida albicans [8] = assay: Antifungal activity against fluconazole susceptible Candida albicans 004B1 by CLSI protocol based broth microdilution method; assay type: functional; procedure, shortened: as §2
Candida albicans [9] = assay: Inhibition of ABC efflux pumps in fluconazole susceptible Candida albicans 004B1 assessed as reduction in energy-dependent rhodamine 6G efflux in presence of 0.1 M glucose after 25 mins by fluorescence assay relative to control
Procedure, shortened: (§3)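 Cells grown in TSB at 37 °C for 8 h, washed, resuspended in glucose-free PBS at 1 × 10^8 cells. De-energized 45 min with 5 mM deoxyglucose plus 5 mM dinitrophenol. […] Washed, sampled 5–25 min, then 0.1 M glucose added. Absorbance 527 nm, R6G from standard curve.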

Candida albicans [10] = assay: Inhibition of ergosterol biosynthesis in fluconazole resistant Candida albicans A171 at 0.5 to 1 times MIC relative to control; assay type: functional
Procedure, shortened: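 Total sterols quantified by alcoholic KOH extraction in cells grown in 50 ml TSB with compounds at MIC and ½ MIC; untreated and 8 μg mL–1 fluconazole controls. Spectral scan; ergosterol content from A281.5 and A230 absorbances, dilution factor and pellet weight, correcting for 24(28) DHE.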

Candida albicans [11] = assay: Antifungal activity against fluconazole resistant Candida albicans 167-2 in presence of fluconazole by CLSI protocol based broth microdilution method; assay type: functional
Procedure, shortened: (§4)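 Checkerboard-style combination with fluconazole at a 1 : 1 ratio, over concentrations 2–4 fold below each agent's MIC alone, by CLSI broth microdilution. Fractional inhibitory concentration index calculated and interpreted as synergy (<0.5), additive (0.5–1), indifferent or antagonistic.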

Candida albicans [12] = assay: Antifungal activity against fluconazole resistant Candida albicans 167-1 in presence of fluconazole by CLSI protocol based broth microdilution method; assay type: functional; procedure, shortened: as §4
Candida albicans [13] = assay: Antifungal activity against fluconazole susceptible Candida albicans 0079gr in presence of fluconazole by CLSI protocol based broth microdilution method; assay type: functional
Candida albicans [14] = assay: Inhibition of ABC efflux pumps in fluconazole susceptible Candida albicans 003gr assessed as reduction in energy-dependent rhodamine 6G efflux in presence of 0.1 M glucose after 25 mins […] relative to control
Candida albicans [15] = assay: Antifungal activity against Candida albicans ATCC 90028 by CLSI protocol based broth microdilution method; assay type: functional; procedure, shortened: as §2
Candida albicans [16] = assay: Antifungal activity against fluconazole resistant Candida albicans 167-2 by CLSI protocol based broth microdilution method; assay type: functional; procedure, shortened: as §1
Candida albicans [17] = assay: Antifungal activity against fluconazole resistant Candida albicans A171 in presence of fluconazole by CLSI protocol based broth microdilution method; assay type: functional; procedure, shortened: as §4
Candida albicans [18] = assay: Down regulation of ERG11 gene expression in fluconazole resistant Candida albicans A171 at MIC after 2 hrs by qRT PCR analysis relative to control; assay type: functional
Procedure, shortened: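 Cells exposed 2 h to test agents at MIC. Total RNA isolated, cDNA synthesized, qPCR for ERG11 with ACT1 as endogenous control. Triplicate independent experiments, reported as mean ± standard deviation.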

Candida albicans [19] = assay: Inhibition of ABC efflux pumps in fluconazole susceptible Candida albicans 002B1 assessed as reduction in energy-dependent rhodamine 6G efflux in presence of 0.1 M glucose after 25 mins […] relative to control
Candida albicans [20] = assay: Antifungal activity against fluconazole susceptible Candida albicans 0079gr by CLSI protocol based broth microdilution method; assay type: functional; procedure, shortened: as §2
Candida albicans [21] = assay: Inhibition of ABC efflux pumps in fluconazole resistant Candida albicans 167-2 assessed as reduction in energy-dependent rhodamine 6G efflux in presence of 0.1 M glucose after 25 mins […] relative to control
Candida albicans [22] = assay: Inhibition of ABC efflux pumps in fluconazole resistant Candida albicans A171 assessed as reduction in energy-dependent rhodamine 6G efflux in presence of 0.1 M glucose after 25 mins by fluorescence assay relative to control; procedure, shortened: as §3
Candida albicans [23] = assay: Inhibition of ABC efflux pumps in fluconazole resistant Candida albicans 167-1 assessed as reduction in energy-dependent rhodamine 6G efflux in presence of 0.1 M glucose after 25 mins […] relative to control
Candida albicans [24] = assay: Inhibition of ABC efflux pumps in fluconazole susceptible Candida albicans 0072gr assessed as reduction in energy-dependent rhodamine 6G efflux in presence of 0.1 M glucose after 25 mins […] relative to control
Candida albicans [25] = assay: Antifungal activity against fluconazole susceptible Candida albicans 004B1 in presence of fluconazole by CLSI protocol based broth microdilution method; assay type: functional
Candida albicans [26] = assay: Inhibition of ergosterol biosynthesis in fluconazole susceptible Candida albicans ATCC 90028 at 0.5 to 1 times MIC relative to control; assay type: functional
Procedure, shortened: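 ATCC90028 grown in 50 ml TSB with MIC and ½ MIC of compound; untreated and 8 μg mL–1 fluconazole controls. Sterols extracted by alcoholic KOH method and spectrophotometrically scanned; ergosterol % calculated from A281.5 and A230 (E values 290 and 518) with dilution factor, per pellet weight.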

Candida albicans [27] = assay: Down regulation of ERG11 gene expression in fluconazole susceptible Candida albicans ATCC 90028 at MIC after 2 hrs by qRT PCR analysis relative to control; assay type: functional
Procedure, shortened: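 Cells exposed to compound at MIC for 2 h; total RNA isolated, cDNA synthesised, ERG11 measured by real-time qPCR with ACT1 as endogenous control. Triplicate independent experiments; mean ± standard deviation.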

Candida albicans [28] = assay: Antifungal activity against fluconazole susceptible Candida albicans 004gr by CLSI protocol based broth microdilution method; assay type: functional; procedure, shortened: as §2
Candida albicans [29] = assay: Antifungal activity against fluconazole susceptible Candida albicans 003gr in presence of fluconazole by CLSI protocol based broth microdilution method; assay type: functional
Candida albicans [30] = assay: Antifungal activity against fluconazole susceptible Candida albicans 0072gr in presence of fluconazole by CLSI protocol based broth microdilution method; assay type: functional
Candida albicans [31] = assay: Inhibition of ABC efflux pumps in fluconazole susceptible Candida albicans 004gr assessed as reduction in energy-dependent rhodamine 6G efflux in presence of 0.1 M glucose after 25 mins by fluorescence assay relative to control; procedure, shortened: as §3
Candida albicans [32] = assay: Antifungal activity against fluconazole susceptible Candida albicans 0072gr by CLSI protocol based broth microdilution method; assay type: functional; procedure, shortened: as §2
Candida albicans [33] = assay: Inhibition of ABC efflux pumps in fluconazole susceptible Candida albicans 0079gr assessed as reduction in energy-dependent rhodamine 6G efflux in presence of 0.1 M glucose after 25 mins by fluorescence assay relative to control; procedure, shortened: as §3

SMILES: c1ccc(C2=NOC(c3ccc(C4CC(c5ccccc5)=NO4)cc3)C2)cc1 (stereo unspecified)
- MIC (Candida albicans [1]): 8 to 16 µg/mL (≈ 21.7 to 43.4 µM)
- MIC (Candida albicans [2]): 2 to 8 µg/mL (≈ 5.43 to 21.7 µM)
- fractional inhibitory concentration index (FICI) (Candida albicans [3]): 0.37 - 0.75
- MIC (Candida albicans [4]): 2 to 8 µg/mL (≈ 5.43 to 21.7 µM)
- MIC (Candida albicans [5]): 8 to 16 µg/mL (≈ 21.7 to 43.4 µM)
- fractional inhibitory concentration index (FICI) (Candida albicans [6]): 0.37 - 0.75
- fractional inhibitory concentration index (FICI) (Candida albicans [7]): 0.37 - 0.75
- MIC (Candida albicans [8]): 2 to 8 µg/mL (≈ 5.43 to 21.7 µM)
- inhibition (Candida albicans [9]): < 20%
- inhibition (INH) (Candida albicans [10]): 49 - 94%
- fractional inhibitory concentration index (FICI) (Candida albicans [11]): 0.532 - 1.02
- fractional inhibitory concentration index (FICI) (Candida albicans [12]): 0.532 - 1.02
- fractional inhibitory concentration index (FICI) (Candida albicans [13]): 0.37 - 0.75
- inhibition (Candida albicans [14]): < 20%
- MIC (Candida albicans [15]): 2 to 8 µg/mL (≈ 5.43 to 21.7 µM)
- MIC (Candida albicans [16]): 8 to 16 µg/mL (≈ 21.7 to 43.4 µM)
- fractional inhibitory concentration index (FICI) (Candida albicans [17]): 0.532 - 1.02
- fold change (FC) (Candida albicans [18]): 1.25 - 10
- inhibition (Candida albicans [19]): < 20%
- MIC (Candida albicans [20]): 2 to 8 µg/mL (≈ 5.43 to 21.7 µM)
- inhibition (Candida albicans [21]): < 20%
- inhibition (Candida albicans [22]): < 20%
- inhibition (Candida albicans [23]): < 20%
- inhibition (Candida albicans [24]): < 20%
- fractional inhibitory concentration index (FICI) (Candida albicans [25]): 0.37 - 0.75
- inhibition (INH) (Candida albicans [26]): 66 - 99%
- fold change (FC) (Candida albicans [27]): 1.5 - 13
- MIC (Candida albicans [28]): 2 to 8 µg/mL (≈ 5.43 to 21.7 µM)
- fractional inhibitory concentration index (FICI) (Candida albicans [29]): 0.37 - 0.75
- fractional inhibitory concentration index (FICI) (Candida albicans [30]): 0.37 - 0.75
- inhibition (Candida albicans [31]): < 20%
- MIC (Candida albicans [32]): 2 to 8 µg/mL (≈ 5.43 to 21.7 µM)
- inhibition (Candida albicans [33]): < 20%

SMILES: O=C1NC(c2ccccc2)=CC(c2ccc(C3C=C(c4ccccc4)NC(=O)N3)cc2)N1 (stereo unspecified)
- MIC (Candida albicans [1]): 4 to 8 µg/mL (≈ 9.47 to 18.9 µM)
- MIC (Candida albicans [2]): 0.25 to 2 µg/mL (≈ 0.592 to 4.73 µM)
- fractional inhibitory concentration index (FICI) (Candida albicans [3]): 0.13 - 0.38
- MIC (Candida albicans [4]): 0.25 to 2 µg/mL (≈ 0.592 to 4.73 µM)
- MIC (Candida albicans [5]): 4 to 8 µg/mL (≈ 9.47 to 18.9 µM)
- fractional inhibitory concentration index (FICI) (Candida albicans [6]): 0.13 - 0.38
- fractional inhibitory concentration index (FICI) (Candida albicans [7]): 0.13 - 0.38
- MIC (Candida albicans [8]): 0.25 to 2 µg/mL (≈ 0.592 to 4.73 µM)
- inhibition (Candida albicans [9]): < 20%
- inhibition (INH) (Candida albicans [10]): 49 - 94%
- fractional inhibitory concentration index (FICI) (Candida albicans [11]): 0.031
- fractional inhibitory concentration index (FICI) (Candida albicans [12]): 0.031 - 0.25
- fractional inhibitory concentration index (FICI) (Candida albicans [13]): 0.13 - 0.38
- inhibition (Candida albicans [14]): < 20%
- MIC (Candida albicans [15]): 0.25 to 2 µg/mL (≈ 0.592 to 4.73 µM)
- MIC (Candida albicans [16]): 4 to 8 µg/mL (≈ 9.47 to 18.9 µM)
- fractional inhibitory concentration index (FICI) (Candida albicans [17]): 0.031 - 0.25
- fold change (FC) (Candida albicans [18]): 1.25 - 10
- inhibition (Candida albicans [19]): < 20%
- MIC (Candida albicans [20]): 0.25 to 2 µg/mL (≈ 0.592 to 4.73 µM)
- inhibition (Candida albicans [21]): < 20%
- inhibition (Candida albicans [22]): < 20%
- inhibition (Candida albicans [23]): < 20%
- inhibition (Candida albicans [24]): < 20%
- fractional inhibitory concentration index (FICI) (Candida albicans [25]): 0.13 - 0.38
- inhibition (INH) (Candida albicans [26]): 66 - 99%
- fold change (FC) (Candida albicans [27]): 1.5 - 13
- MIC (Candida albicans [28]): 0.25 to 2 µg/mL (≈ 0.592 to 4.73 µM)
- fractional inhibitory concentration index (FICI) (Candida albicans [29]): 0.13 - 0.38
- fractional inhibitory concentration index (FICI) (Candida albicans [30]): 0.13 - 0.38
- inhibition (Candida albicans [31]): < 20%
- MIC (Candida albicans [32]): 0.25 to 2 µg/mL (≈ 0.592 to 4.73 µM)
- inhibition (Candida albicans [33]): < 20%
